Test results as given in ChEMBL document CHEMBL1122037, “Use of adenine nucleotide derivatives to assess the potential of exo-active-site-directed reagents as species- or isozyme-specific enzyme inactivators. 4. Interactions of adenosine 5'-triphosphate derivatives with adenylate kinases from Escherichia coli and rat tissues” (J Med Chem, 1982).
Where “and” joins values, the source holds several entries; their conditions need not be identical. Equal values may be shown once. Blank lines part the entries; values can stand above or below the molecule they belong to.

Experiments:
Rattus norvegicus [1] = species: Rattus norvegicus; experiment: Ability to inhibit rat adenylate kinase II, activity expressed as Maximum velocity; assay type: ADME
Summary of the method: (§1)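 Coupled spectrophotometric assay (pyruvate kinase/lactate dehydrogenase, NADH oxidation) in 0.1 M Tris-HCl pH 7.6 with 2 mM MgSO4, 0.12 M KCl, 0.31 mM PEP, 0.38 mM NADH and 0.25 mM AMP. Derivatives were added as 1:1 Mg complexes. KM was obtained from linear Lineweaver-Burk plots using five or more substrate levels spanning 0.5–4.0 × KM. Inhibition was typed as competitive or noncompetitive versus ATP.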

Rattus norvegicus [2] = species: Rattus norvegicus; experiment: Ability to inhibit rat adenylate kinase III, activity expressed as Maximum velocity; assay type: ADME; conditions: in vitro; summary of the method: as §1
[3] = biological target: Adenylate kinase 2, mitochondrial (Rattus norvegicus, UniProt P29410); experiment: Ability to inhibit rat adenylate kinase II, activity expressed as Inhibition constant; summary of the method: as §1
[4] = biological target: T1, GTP:AMP phosphotransferase AK3, mitochondrial (Rattus norvegicus, UniProt P29411); experiment: Ability to inhibit rat adenylate kinase III, activity expressed as Inhibition constant; Competitive inhibition; summary of the method: as §1
[5] = biological target: Adenylate kinase (Escherichia coli) (UniProt P69441); experiment: Ability to inhibit Escherichia coli adenylate kinase II activity expressed as half maximal velocity
Rattus norvegicus [6] = species: Rattus norvegicus; experiment: Ability to inhibit rat adenylate kinase III, activity expressed as half-maximal velocity; assay type: ADME; summary of the method: as §1
[7] = biological target: T1, GTP:AMP phosphotransferase AK3, mitochondrial; experiment: Ability to inhibit rat adenylate kinase III, activity expressed as Inhibition constant; summary of the method: as §1
Rattus norvegicus [8] = species: Rattus norvegicus; experiment: Ability to inhibit rat adenylate kinase II, activity expressed as half-maximal velocity; assay type: ADME; conditions: in vitro; summary of the method: as §1
Escherichia coli [9] = experiment: Ability to inactivate Escherichia coli adenylate kinase after exposing enzyme to 0 mM levels of MgATP at concentration of 13.5 mM, pH 7.6
Summary of the method: (§2)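 E. coli B enzyme, partially purified 27-fold (fraction IV), exposed 6 h at 22 °C, pH 7.6, to the Mg2+ 1:1 complex of the ATP derivative in the Tris/MgSO4/KCl reaction buffer, with or without MgATP. Aliquots withdrawn at intervals and assayed spectrophotometrically with 1 mM ATP. Activity was compared with controls lacking the derivative. Read-out is % inactivation after 6 h.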

Escherichia coli [10] = experiment: Ability to inhibit Escherichia coli adenylate kinase II, activity expressed as Maximum velocity; assay type: ADME; conditions: in vitro; summary of the method: as §1
Rattus norvegicus [11] = species: Rattus norvegicus; experiment: Ability of the 1.42 mM compound to inactivate rat muscle adenylate kinase was determined, after exposing enzyme to 2.2 mM levels of ATP activity expressed as percent loss of inactivation
Summary of the method: (§3)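 Rat muscle enzyme preincubated at 22 °C with the 1:1 Mg2+ complex of the derivative, alone or with added AMP or ATP. Aliquots were assayed at intervals in the coupled system containing 1 mM ATP, alongside controls lacking the derivative. Half-time of inactivation was taken from pseudo-first-order plots, or % activity loss at 5–6 h was reported.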

[12] = biological target: Adenylate kinase (Escherichia coli) (UniProt P69441); experiment: Ability to inactivate adenylate kinase was determined, after exposing enzyme to mM levels of MgATP at pH 7.6
[13] = tested on: Adenylate kinase, muscle isozyme (Rattus norvegicus); experiment: Ability of the 1.14 mM compound to inactivate rat muscle adenylate kinase was determined, after exposing enzyme to 0 mM levels of MgATP, activity expressed as percent loss of inactivation
Escherichia coli [14] = experiment: Ability to inactivate Escherichia coli adenylate kinase after exposing enzyme to 0 mM levels of MgATP at concentration of 11.8 mM, pH 7.6; summary of the method: as §2
[15] = biological target: Adenylate kinase (Escherichia coli) (UniProt P69441); experiment: Ability of the 9 mM compound to inactivate adenylate kinase was determined, after exposing enzyme to 0 mM levels of MgATP in 6 h at 22 degree C
Escherichia coli [16] = experiment: Ability to inhibit Escherichia coli adenylate kinase II activity expressed as Maximum velocity; assay type: ADME
Summary of the method: (§4)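 E. coli B adenylate kinase, partially purified 27-fold (streptomycin, ammonium sulfate fractionation, DEAE-cellulose; fraction IV). ATP derivatives tested as 1:1 Mg²⁺ complexes as phosphate donor. Coupled PK/LDH NADH-oxidation spectrophotometric assay in 0.1 M Tris-HCl pH 7.6 with 2 mM MgSO₄, 0.12 M KCl, 0.31 mM PEP, 0.38 mM NADH and 0.25 mM AMP. Constants came from linear Lineweaver-Burk plots of initial velocity, using ≥5 substrate levels across 0.5–4.0 × KM.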

Escherichia coli [17] = experiment: Ability inactivate Escherichia coli adenylate kinase was determined, after exposing enzyme to mM levels of MgATP at pH 7.6; summary of the method: as §2
Escherichia coli [18] = experiment: Ability to inactivate Escherichia coli adenylate kinase after exposing enzyme to 0 mM levels of MgATP at concentration of 4.5mM, pH 7.6 for 6 h; assay type: functional; summary of the method: as §2
Rattus norvegicus [19] = species: Rattus norvegicus; experiment: Ability of the 1.10 mM compound to inactivate rat muscle adenylate kinase was determined, after exposing enzyme to 2.2 mM levels of ATP activity expressed as percent loss of inactivation; summary of the method: as §3
[20] = tested on: Adenylate kinase, muscle isozyme (Rattus norvegicus); experiment: Ability of the 0.094 mM compound to inactivate rat muscle adenylate kinase was determined, after exposing enzyme to 1.4 mM levels of ATP activity expressed as % loss of inactivation
Escherichia coli [21] = experiment: Ability of 13.2 mM compound to inactivate Escherichia coli adenylate kinase was determined, after exposing enzyme to 10.7 mM levels of MgATP after 6 hr at 22 degree C; summary of the method: as §2
Escherichia coli [22] = experiment: Ability of 13.2 mM compound to inactivate Escherichia coli adenylate kinase was determined, after exposing enzyme to 0 mM levels of MgATP after 6 hr at 22 degree C; summary of the method: as §2
[23] = biological target: Adenylate kinase 2, mitochondrial (Rattus norvegicus) (UniProt P29410); experiment: Ability to inhibit rat adenylate kinase II, […]
Summary of the method: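 Rat adenylate kinase isozyme II. ATP derivatives were used as 1:1 Mg²⁺ complexes and varied against ATP as phosphate donor. Coupled PK/LDH NADH-oxidation spectrophotometric assay in 0.1 M Tris-HCl pH 7.6 with 2 mM MgSO₄, 0.12 M KCl, 0.31 mM PEP, 0.38 mM NADH and 0.25 mM AMP. Inhibition type was assigned as competitive or noncompetitive with respect to ATP from initial-velocity kinetics.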

Escherichia coli [24] = experiment: Ability to inactivate adenylate kinase was determined, after exposing enzyme to mM levels of MgATP at pH 7.6 at a concentration of 26.0; summary of the method: as §2
Escherichia coli [25] = experiment: Ability to inactivate adenylate kinase was determined, after exposing enzyme to mM levels of MgATP at pH 7.6 at a concentration of 9.7; summary of the method: as §2
Escherichia coli [26] = experiment: Ability to inactivate adenylate kinase was determined, after exposing enzyme to mM levels of MgATP at pH 7.6 at a concentration of 9.9; summary of the method: as §2
Rattus norvegicus [27] = species: Rattus norvegicus; experiment: Ability of to inactivate rat muscle adenylate kinase was determined activity expresses as Percent loss of inactivation; summary of the method: as §3
Escherichia coli [28] = experiment: Ability to inhibit Escherichia coli adenylate kinase II activity expressed as half maximal velocity; assay type: ADME, organism-based; conditions: in vivo; summary of the method: as §4
Escherichia coli [29] = experiment: Ability to inactivate Escherichia coli adenylate kinase after exposing enzyme to 0 mM levels of MgATP at concentration of 8.1 mM, pH 7.6; summary of the method: as §2

Vmax (Rattus norvegicus [1]): 0%
Vmax (Rattus norvegicus [2]): 0%
Ki [3]: 1.8 mM
Ki [4]: 2.2 mM
Inactivation [5]: 0%
Compound: CN(CCCCCCN(C)c1ncnc2c1ncn2[C@@H]1O[C@H](COP(=O)(O)OP(=O)(O)OP(=O)(O)O)[C@@H](O)[C@H]1O)C(=O)CCCCCCNC(=O)CI

Inactivation (Escherichia coli [9]): 5%
Compound: O=C(CI)NCCCCCC(=O)NCCCCNc1ncnc2c1ncn2[C@@H]1O[C@H](COP(=O)(O)OP(=O)(O)OP(=O)(O)O)[C@@H](O)[C@H]1O

Vmax (Rattus norvegicus [1]): 0%
Vmax (Rattus norvegicus [2]): 0%
Ki [3]: 1.9 mM
Ki [4]: 2.4 mM
Inactivation [5]: 1%
Compound: CN(CCCCCCN(C)c1ncnc2c1ncn2[C@@H]1O[C@H](COP(=O)(O)OP(=O)(O)OP(=O)(O)O)[C@@H](O)[C@H]1O)C(=O)CCCCCNC(=O)CI

Loss of inactivation (Rattus norvegicus [11]): 0%
Compound: O=C(CI)NCCCC(=O)NCCCCCCNc1ncnc2c1ncn2[C@@H]1O[C@H](COP(=O)(O)OP(=O)(O)OP(=O)(O)O)[C@@H](O)[C@H]1O

Vmax (Escherichia coli [10]): 0%
Compound: CN(CCCN(C)C(=O)CCCCNc1ncnc2c1ncn2[C@@H]1O[C@H](COP(=O)(O)OP(=O)(O)OP(=O)(O)O)[C@@H](O)[C@H]1O)C(=O)CCCCNC(=O)OCc1ccccc1

Km (Rattus norvegicus [6]): 1100 µM
Vmax (Rattus norvegicus [1]): 5%
Vmax (Rattus norvegicus [2]): 6%
Km (Rattus norvegicus [8]): 400 µM
Inactivation [12]: 12%
Compound: O=C(CI)NCCCCCCCCNc1ncnc2c1ncn2[C@@H]1O[C@H](COP(=O)(O)OP(=O)(O)OP(=O)(O)O)[C@@H](O)[C@H]1O

Inactivation (Escherichia coli [14]): 0%
Compound: CN(CCCN(C)C(=O)CCCNc1ncnc2c1ncn2[C@@H]1O[C@H](COP(=O)(O)OP(=O)(O)OP(=O)(O)O)[C@@H](O)[C@H]1O)C(=O)CCCNC(=O)CI

Inactivation [15]: 2%
Compound: O=C(CI)NCCCCNc1ncnc2c1ncn2[C@@H]1O[C@H](COP(=O)(O)OP(=O)(O)OP(=O)(O)O)[C@@H](O)[C@H]1O

Vmax (Escherichia coli [16]): 0%
Vmax (Rattus norvegicus [1]): 0%
Vmax (Rattus norvegicus [2]): 0%
Inactivation (Escherichia coli [17]): 2%
Ki [3]: 1.6 mM
Ki [4]: 2.1 mM
Compound: CN(CCCCN(C)c1ncnc2c1ncn2[C@@H]1O[C@H](COP(=O)(O)OP(=O)(O)OP(=O)(O)O)[C@@H](O)[C@H]1O)C(=O)CCCCCCNC(=O)CI

Loss of inactivation (Rattus norvegicus [19]): 20%
Compound: O=C(CI)NCCCCCCCNc1ncnc2c1ncn2[C@@H]1O[C@H](COP(=O)(O)OP(=O)(O)OP(=O)(O)O)[C@@H](O)[C@H]1O
Inactivation (Escherichia coli [18]): 7%

Km (Rattus norvegicus [6]): 400 µM
Vmax (Rattus norvegicus [1]): 21%
Vmax (Rattus norvegicus [2]): 9%
Inactivation (Escherichia coli [21]): 36%
Inactivation (Escherichia coli [22]): 37%
Ki [4]: 6.2 mM
Km (Rattus norvegicus [8]): 1000 µM
Compound: O=C(CI)NCCCCCNc1ncnc2c1ncn2[C@@H]1O[C@H](COP(=O)(O)OP(=O)(O)OP(=O)(O)O)[C@@H](O)[C@H]1O

Inactivation (Escherichia coli [24]): 46% and 47%
Inactivation (Escherichia coli [25]): 25%
Inactivation (Escherichia coli [26]): 25%
Loss of inactivation (Rattus norvegicus [27]): 8%
Compound: O=C(CI)NCCCCCCNc1ncnc2c1ncn2[C@@H]1O[C@H](COP(=O)(O)OP(=O)(O)OP(=O)(O)O)[C@@H](O)[C@H]1O

More lines, now with the values behind:

Compound: O=C(CI)NCCNc1ncnc2c1ncn2[C@@H]1O[C@H](COP(=O)(O)OP(=O)(O)OP(=O)(O)O)[C@@H](O)[C@H]1O
Km (Rattus norvegicus [6]): 400 µM
Vmax (Rattus norvegicus [1]): 5%
Vmax (Rattus norvegicus [2]): 2%
Ki [7]: 5.9 mM
Km (Rattus norvegicus [8]): 1600 µM

Compound: NCCCCCNc1ncnc2c1ncn2C1O[C@H](COP(=O)(O)OP(=O)(O)OP(=O)(O)O)[C@@H](O)[C@H]1O (stereo partly drawn)
Vmax (Escherichia coli [10]): 0%

Compound: Nc1ncnc2c1nc(NCCCCCCNC(=O)CI)n2[C@@H]1O[C@H](COP(=O)(O)OP(=O)(O)OP(=O)(O)O)[C@@H](O)[C@H]1O
Ki [3]: 0.3 mM

Compound: CC(=O)NCCCCCCCCNc1ncnc2c1ncn2C1O[C@H](COP(=O)(O)O)[C@@H](O)[C@H]1O (stereo partly drawn)
Loss of inactivation [13]: 0%

Compound: CC(=O)NCCCCCCNc1nc2c(N)ncnc2n1C1O[C@H](COP(=O)(O)OP(=O)(O)OP(=O)(O)O)[C@@H](O)[C@H]1O (stereo partly drawn)
Vmax (Escherichia coli [10]): 0%

Compound: NCCCCCCNc1nc2c(N)ncnc2n1C1O[C@H](COP(=O)(O)OP(=O)(O)OP(=O)(O)O)[C@@H](O)[C@H]1O (stereo partly drawn)
Vmax (Escherichia coli [10]): 0%

Compound: O=C(CI)NCCCCCCCCNc1ncnc2c1ncn2C1O[C@H](CO)[C@@H](O)[C@H]1O (stereo partly drawn)
Loss of inactivation [20]: 30%

Compound: NC(=O)CI
Loss of inactivation [23]: 0%

Compound: Nc1ncnc2c1ncn2[C@@H]1O[C@H](COP(=O)(O)OP(=O)(O)OP(=O)(O)O)[C@@H](O)[C@H]1O [ADENOSINE TRIPHOSPHATE]
Km (Escherichia coli [28]): 60 µM
Km (Rattus norvegicus [6]): 90 µM
Vmax (Escherichia coli [16]): 100%
Vmax (Rattus norvegicus [1]): 100%
Vmax (Rattus norvegicus [2]): 100%
Km (Rattus norvegicus [8]): 90 µM

Compound: O=C(CI)NCCCCCCC(=O)NCCCCCCNc1ncnc2c1ncn2[C@@H]1O[C@H](COP(=O)(O)OP(=O)(O)OP(=O)(O)O)[C@@H](O)[C@H]1O
Inactivation (Escherichia coli [29]): 4%
